Measured values pooled from the literature.
Lines come from different studies, so protocols differ.
ADRB2: Beta-2 adrenergic receptor (ADRB2, Homo sapiens, UniProt P07550)
Trpc6: Short transient receptor potential channel 6 (Trpc6, Mus musculus, UniProt Q61143)
Akr1b1: Aldo-keto reductase family 1 member B1 (Akr1b1, Rattus norvegicus, UniProt P07943)
CNR2: Cannabinoid receptor 2 (CNR2, Homo sapiens, UniProt P34972)
CYP1B1: Cytochrome P450 1B1 (CYP1B1, Homo sapiens, UniProt Q16678)
MMP2: 72 kDa type IV collagenase (MMP2, Homo sapiens, UniProt P08253)
DDR1: Epithelial discoidin domain-containing receptor 1 (DDR1, Homo sapiens, UniProt Q08345)
HDAC10: Polyamine deacetylase HDAC10 (HDAC10, Homo sapiens, UniProt Q969S8)
SETD7: Histone-lysine N-methyltransferase SETD7 (SETD7, Homo sapiens, UniProt Q8WTS6)
P2RY6: P2Y purinoceptor 6 (P2RY6, Homo sapiens, UniProt Q15077)

| Structure (SMILES) | target | assay | system | setting | IC50 [nM] |
| --- | --- | --- | --- | --- | --- |
| CCN1CCCC1CNC(=O)c1cc(S(=O)(=O)CC)c(N)cc1OC (stereo not drawn) | ADRB2 | ligand displacement, radioligand | – | cell membranes | 105000 |
| COc1cccc2sc(N(CCN(C)C)C(=O)c3ccc(Cl)s3)nc12 | Trpc6 | calcium signal, fluorescence | – | – | 139000 |
| COc1ccc2nc(/N=C3/NC(=O)C(=Cc4ccc(Cl)cc4)S3)sc2c1 | Akr1b1 | enzyme activity, inhibitor, absorbance | – | pH 6.2 | 3990 |
| CC[C@H](C)[C@H](NC(C)=O)C(=O)N[C@@H](CCC(=O)O)C(=O)N[C@H](C(=O)N[C@H](C=O)CC(=O)O)[C@@H](C)O | Caspase-2 (Homo sapiens, UniProt P42575) | enzyme activity, inhibitor | – | – | 109 |
| COc1cc(N)c(Cl)cc1C(=O)CCC1CCN(CCNS(C)(=O)=O)CC1 | ADRB2 | ligand displacement, radioligand | – | cell membranes | 62600 |
| Cc1c(C(=O)Nc2ccc(C(F)(F)F)cn2)nc(-c2ccc(Cl)cc2Cl)n1-c1ccc(OS(=O)(=O)CCC(F)(F)F)cc1 | CNR2 | GTPγS binding, antagonist | – | cell membranes | 133 |
| COc1ccc2nc(N(CCN(C)C)C(=O)c3ccc(Cl)s3)sc2c1 | Trpc6 | calcium signal, fluorescence | – | – | 61100 |
| CC(C)=CCc1c(O)cc(O)c2c1O[C@H](c1ccc(O)cc1)CC2=O | CYP1B1 | enzyme activity, inhibitor, fluorescence | – | 15 min, pH 7.4 | 410 |
| Cc1noc(-c2cc3cc(-c4nc(C(=O)NCc5cccnc5)[nH]c4C)ccc3[nH]2)n1 | MMP2 | enzyme activity, inhibitor | – | – | > 20000 |
| CN/C(=N/CCSCc1nc[nH]c1C)NC#N | Solute carrier family 22 member 2 (SLC22A2, Homo sapiens, UniProt O15244) | transporter uptake, inhibitor | MDCK-II | – | 17000 |
| Cc1ccc(S(=O)(=O)N2C(=O)COC23C=CC(=O)C=C3)cc1 | MMP2 | enzyme activity, inhibitor, fluorescence | – | – | 6800 |
| CN(C)CCC1(c2ccc(Cl)cc2)Cc2ccccc2C(=O)O1 (stereo not drawn) | ADRB2 | ligand displacement, radioligand | – | cell membranes | 86800 |
| COc1cc(O)c(CC=C(C)C)c(O)c1C(=O)/C=C/c1ccc(O)cc1 | CYP1B1 | enzyme activity, inhibitor, fluorescence | – | 15 min, pH 7.4 | 340 |
| COc1cccc2sc(N(CCN(C)C)C(=O)c3ccc4c(c3)CCCC4)nc12 | Trpc6 | calcium signal, fluorescence | – | – | 4200 |
| Cc1cnc(-c2ccc(-c3ccc(NC(=O)Nc4c(F)cc(F)cc4F)cc3F)c3c2C(=O)NC3)[nH]1 | DDR1 | enzyme activity, inhibitor | – | – | 53.8 |
| COc1ccc2nc(N(CCN3CCCC3)C(=O)c3ccc(Cl)s3)sc2c1 | Trpc6 | calcium signal, fluorescence | – | – | 33000 |
| Cc1csc(COCC(=O)C23CC4CC(CC(C4)C2)C3)n1 | 11-beta-hydroxysteroid dehydrogenase 1 (HSD11B1, Homo sapiens, UniProt P28845) | enzyme activity in cells, inhibitor | – | – | 71 |
| CCCC[C@H](NC(=O)C1CN(C)C1)c1ncc(-c2cc3ccccc3nc2OC)[nH]1 | HDAC10 | enzyme activity, inhibitor | – | – | 75 |
| CN1[C@@H]2CC[C@H]1C[C@@H](OC(=O)c1c[nH]c3ccccc13)C2 | ADRB2 | ligand displacement, radioligand | – | cell membranes | 37700 |
| CCCC[C@H](NC(=O)[C@H](C)c1c(C)[nH]c2ccc(O)cc12)c1ncc(-c2cc3ccccc3nc2OC)[nH]1 | HDAC10 | enzyme activity, inhibitor | – | – | 430 |
| CCC1(c2ccc(C)cc2)C(=O)N(C(=O)OC(C)C)N1C(=O)OC(C)C (stereo not drawn) | Protein phosphatase methylesterase 1 (Mus musculus, UniProt Q8BVQ5) | enzyme activity, inhibitor | – | – | 1300 |
| CCOCc1nc(O)c(-c2nnc(Cc3ccc(Cl)cn3)o2)c(O)c1-c1c(OC)cccc1OC | ADRB2 | ligand displacement, radioligand | – | – | > 30000 |
| Cc1noc(-c2cc3cc(-c4nc(C(=O)NCC5CCOCC5)[nH]c4C)ccc3[nH]2)n1 | MMP2 | enzyme activity, inhibitor | – | – | > 20000 |
| O=C(c1ccc(-c2cccc(C(F)(F)F)c2)o1)N1CCN2CCC1CC2 | Neuronal acetylcholine receptor subunit alpha-7 (CHRNA7, Homo sapiens, UniProt P36544) | ion current, two-electrode voltage clamp | – | oocytes | 1200 |

| Structure (SMILES) | target | assay | system | setting | IC50 [nM] |
| --- | --- | --- | --- | --- | --- |
| Cc1ccc(NC(=O)c2ccc(C)c(C(F)(F)F)c2)cc1C#Cc1nn(C2CCC(O)CC2)c2ncnc(N)c12 (stereo not drawn) | DDR1 | enzyme activity, inhibitor, radiometric | – | – | 15 |
| CC/C(=C(\c1ccc(O)cc1)c1ccc(OCCN(C)C)cc1)c1ccccc1 | SETD7 | enzyme activity, inhibitor | – | – | > 333000 |
| Cc1c(C(=O)NN2CCCCC2)nc(-c2ccc(Cl)cc2Cl)n1-c1ccc(OS(=O)(=O)CCC(C)(C)C)cc1 | CNR2 | GTPγS binding, antagonist | – | cell membranes | 1360 |
| Cn1nc(C(=O)NCc2ccc(C(=O)O)cc2)cc1-c1ccc2[nH]c(-c3cccnc3)cc2c1 | MMP2 | enzyme activity, inhibitor | – | – | > 20000 |
| Cc1c(C(=O)NN2CCCCC2)nc(-c2ccc(Cl)cc2Cl)n1-c1ccc(OS(=O)(=O)CCCC(F)(F)F)cc1 | CNR2 | GTPγS binding, antagonist | – | cell membranes | 320 |
| CC(C)(C)n1nc(-c2cnc3cc(OC4CC4)ccc3c2)c(C(N)=O)c1N | Casein kinase I isoform alpha (CSNK1A1, Homo sapiens, UniProt P48729) | cell-free assay, inhibitor | – | – | 2910 |
| CNC(=O)c1cc2c(Oc3ccc(NC(=O)C4(C(=O)Nc5ccc(F)cc5)CC4)cc3)ccnc2cc1OC | DDR1 | enzyme activity, inhibitor, radiometric | – | – | 13 |
| Cn1nc(C(=O)NCc2ccc(C(=O)O)cc2)cc1-c1ccc2[nH]c(-c3ccncn3)cc2c1 | MMP2 | enzyme activity, inhibitor | – | – | > 20000 |
| CC[Si](C#Cc1ccc2c(c1)C=C([N+](=O)[O-])C(C(F)(F)F)O2)(CC)CC (stereo not drawn) | P2RY6 | calcium signal, antagonist | – | – | ~1000 |
| CN1CCN(c2ccc(Nc3ncc4cc(C#N)c(=O)n(C5CCCC5)c4n3)cc2)CC1 | Protein kinase C epsilon type (PRKCE, Homo sapiens, UniProt Q02156) | enzyme activity, inhibitor | – | – | 6310 |
| N=C(N)NCCCC(NC(=O)C(c1ccccc1)c1ccccc1)C(=O)NCc1ccc(O)cc1 (stereo not drawn) | ADRB2 | ligand displacement, radioligand | – | cell membranes | 63100 |
| Cc1c(C(=O)N[C@H]2CCC[C@H](O)C2)nc(-c2ccc(Cl)cc2Cl)n1-c1ccc(OS(=O)(=O)CCC(F)(F)F)cc1 (relative stereo) | CNR2 | GTPγS binding, antagonist | – | cell membranes | 425 |
| COc1ccc2nc(/N=C3/NC(=O)C(=Cc4ccc(O)cc4)S3)sc2c1 | Akr1b1 | enzyme activity, inhibitor, absorbance | – | pH 6.2 | 1300 |
| Cc1noc(-c2cc3cc(-c4nc(C(N)=O)[nH]c4C)ccc3[nH]2)n1 | MMP2 | enzyme activity, inhibitor | – | – | > 20000 |
| CN(CCC(=O)O)C(=O)c1ccc2c(c1)CC[C@@H]1[C@@H]2CC[C@]2(C)C(c3cncc(F)c3)=CC[C@@H]12 | Ileal sodium/bile acid cotransporter (SLC10A2, Homo sapiens, UniProt Q12908) | transporter uptake, inhibitor | – | – | 49000 |
| Cn1nc(C(=O)NCc2ccc(C(=O)O)cc2)cc1-c1ccc2[nH]c(-c3ccncc3)cc2c1 | MMP2 | enzyme activity, inhibitor | – | – | > 22000 |
| Cc1c(C(=O)NN2CCCCC2)nc(-c2ccc(Cl)cc2Cl)n1-c1ccc(OS(=O)(=O)CCC(C)C)cc1 | CNR2 | GTPγS binding, antagonist | – | cell membranes | 271 |
| O=C(OCc1ccccc1)c1ccc(O)cc1 | SETD7 | enzyme activity, inhibitor | – | – | > 333000 |
| COc1ccc(/C=C2\SC(=Nc3nc4ccc(OC)cc4s3)NC2=O)cc1 | Akr1b1 | enzyme activity, inhibitor, absorbance | – | pH 6.2 | 4350 |
| CC(=O)N[C@H]1CC(=O)NCCCC[C@@H](C(=O)N[C@@H](CCCNC(=N)N)C(=O)c2nc3ccc(C(=O)N[C@H](C(N)=O)C(C)C)cc3s2)NC(=O)[C@H](CC(C)C)NC1=O | Serine protease hepsin (HPN, Homo sapiens, UniProt P05981) | enzyme activity, inhibitor, fluorescence | – | with preincubation | 5.4 |
| O=C(CCCCCCNC(=O)c1cnc(N(c2ccccc2)c2ccccc2Cl)nc1)NO | HDAC10 | enzyme activity, inhibitor, fluorescence | – | – | 2520 |
| CC[C@@H](C(=O)Nc1ccc(C(N)=O)c(F)c1)n1cc(OC)c(-c2cc(Cl)ccc2-n2cc(C(F)(F)F)nn2)cc1=O | Coagulation factor X (F10, Homo sapiens, UniProt P00742) | enzyme activity, inhibitor | – | – | 1700 |
| O=[N+]([O-])C1=Cc2ccccc2OC1C(F)(F)F (stereo not drawn) | P2RY6 | calcium signal, antagonist, fluorescence | – | – | 2620 |
| Cc1noc(-c2cc3cc(-c4nc(C(=O)NCc5ccccn5)[nH]c4C)ccc3[nH]2)n1 | MMP2 | enzyme activity, inhibitor | – | – | > 20000 |
